Calls of active or inactive are those of the source.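 Rule for the calls, unless noted: active = Her2 level under about 52% in both replicate screens, with viability over 70% of control (limit read from the data); inconclusive = Her2 under the limit in one screen only, or viability under 70%; inactive = Her2 level above the set limit.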
Experiments:
[1] = Her2 expression decrease, cell viability multiplex – SKBR3 breast tumor cells, AlphaScreen, ATP viability, primary screen (AID 461); settings: SKBR3 Her2 protein level, 18-24 h, measured here: SKBR3 viability, ATP luminescence, at 10 µM;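 for Her2 level: lower value means less Her2 protein in the cells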;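 for viability: percent of carrier control wells set as 100% viability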
[2] = molecular target: Receptor tyrosine-protein kinase erbB-2 (Homo sapiens) (UniProt P04626); assay: as above; settings: 18-24 h, at 10 µM, stronger effect = lower value
Sequence of Receptor tyrosine-protein kinase erbB-2 (Homo sapiens) (P04626 whole entry, looked up): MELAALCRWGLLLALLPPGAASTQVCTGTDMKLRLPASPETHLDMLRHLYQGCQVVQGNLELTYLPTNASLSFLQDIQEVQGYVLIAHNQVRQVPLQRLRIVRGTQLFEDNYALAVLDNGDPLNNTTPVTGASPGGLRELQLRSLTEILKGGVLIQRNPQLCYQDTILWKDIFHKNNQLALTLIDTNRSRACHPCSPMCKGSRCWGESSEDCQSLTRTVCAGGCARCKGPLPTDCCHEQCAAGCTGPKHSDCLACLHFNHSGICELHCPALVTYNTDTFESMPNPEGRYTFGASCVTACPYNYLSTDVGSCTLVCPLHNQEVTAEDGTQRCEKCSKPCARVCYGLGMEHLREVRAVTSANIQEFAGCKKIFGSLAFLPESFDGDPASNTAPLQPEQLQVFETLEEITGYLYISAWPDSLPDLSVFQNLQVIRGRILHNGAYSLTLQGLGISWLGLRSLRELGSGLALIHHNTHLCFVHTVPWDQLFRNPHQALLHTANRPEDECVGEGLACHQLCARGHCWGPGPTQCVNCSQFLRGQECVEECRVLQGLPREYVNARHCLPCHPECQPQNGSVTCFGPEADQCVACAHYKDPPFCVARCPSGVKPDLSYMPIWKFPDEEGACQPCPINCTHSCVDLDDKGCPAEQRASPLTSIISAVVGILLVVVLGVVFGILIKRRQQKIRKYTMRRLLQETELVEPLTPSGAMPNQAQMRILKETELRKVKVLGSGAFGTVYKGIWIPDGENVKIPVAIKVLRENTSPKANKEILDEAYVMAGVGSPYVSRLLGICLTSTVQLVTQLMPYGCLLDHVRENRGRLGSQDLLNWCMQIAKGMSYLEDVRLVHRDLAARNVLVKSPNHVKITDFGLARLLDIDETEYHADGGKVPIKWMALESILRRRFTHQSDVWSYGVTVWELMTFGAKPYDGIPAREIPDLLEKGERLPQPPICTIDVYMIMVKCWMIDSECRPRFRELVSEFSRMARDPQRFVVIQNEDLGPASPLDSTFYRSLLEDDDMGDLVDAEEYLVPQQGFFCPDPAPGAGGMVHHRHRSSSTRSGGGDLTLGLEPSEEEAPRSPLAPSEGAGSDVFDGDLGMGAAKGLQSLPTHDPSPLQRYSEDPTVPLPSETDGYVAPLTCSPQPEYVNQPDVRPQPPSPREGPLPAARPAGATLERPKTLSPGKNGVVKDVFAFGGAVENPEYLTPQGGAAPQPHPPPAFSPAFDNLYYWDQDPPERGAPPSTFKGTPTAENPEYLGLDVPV

[3] = reduced viability of SK-BR-3 breast cancer cells – cell-based, 24 h, human, pilot screen (AID 572;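 active = viability at or below 10% of carrier control in both of two separate runs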;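 note: compound exposure lasted between 18 and 24 h rather than exactly 24 h; 100% = carrier-treated control wells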); settings: SK-BR-3 viability, CellTiter-Glo luminescence, at 10 µM, stronger effect = lower value
[4] = HUVEC growth inhibition – cell-based, human, primary screen (AID 575;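 active = viability at or below 30% in both replicate assays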;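 note: 100% = median of untreated cell wells with 0.1% DMSO on each plate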); settings: HUVEC proliferation, CellTiter-Glo luminescence, 72 h; at 10 µM; stronger effect = lower value
Outline: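 Test system: primary human umbilical vein endothelial cells. Quantity: 1250 cells/well. Compound: single 10 µM dose, 0.1% DMSO, from 5x medium stock. Timing: 72 h treatment at 37 °C. Detection: ATP-based CellTiter-Glo luminescent read. Benchmarks: vehicle and MePR control wells. Format: 384-well plates coated with collagen.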

[5] = H69AR cell proliferation blockers – human, duplicate replicates, primary screen (AID 580;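 active = viability at or under a set limit in both replicates, limit being median viability minus 3 SD, cut at about 48% in these data, passing the limit was not always enough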;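 note: 100% = mean luminescence of untreated wells and 0% = no signal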); settings: H69AR lung tumor cells viability, ATP luminescence, 72 h; at 10 µM; stronger effect = lower value
[6] = MRP1 drug-resistance reversers in H69AR cells – cell-based, doxorubicin co-treatment, pilot screen (AID 601;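 active = viability loss from added drug above about 55%, and viability with drug at most 40%, in both replicates, limit read from the data, passing the limit was not always enough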); settings: CellTiter-Glo, 72 h, at 10 µM; for differential viability (reversal): stronger effect = higher value
[7] = yeast transport mutant growth inhibition pilot in 384-well plates, post-Golgi transport modulator project (AID 636; in the data active = inhibition above about 31%); settings: absorbance 615 nm, about 18 h, stronger effect = higher value
[8] = growth suppression of yeast trafficking mutant, preliminary HTS, modulators of trafficking downstream of Golgi apparatus project, 1536-format plate, OD 615 nm (AID 637; in the data active = inhibition above about 30%); settings: yeast transport mutant growth, absorbance 615 nm, 18 h; stronger effect = higher value
[9] = H69AR cells + 2 uM doxorubicin, measured here: viability with 2 uM doxorubicin, stronger effect = lower value
[10] = H69AR cells, compound alone cytotoxicity

Structure (SMILES) | viability [1] | Her2 level [2] | viability [3] | viability [4] | viability [5] | differential viability (reversal) ([6]; H69AR cells + 2 uM doxorubicin) | viability [6, 9] | viability [6, 10] | inhibition [7] | inhibition [8]
C=CCn1c(SCC(=O)NCCCC)nc2scc(-c3ccco3)c2c1=O | 91.5% | 75.5% (inactive) | 91.5% (inactive) | 95.4% (inactive) | 88.8% (inactive) | 2.11% (inactive) | 86.7% | 88.8% | 0.13% (inactive) | -1.48% (inactive)
O=C(Cn1cnc2ccccc2c1=O)NCCC(=O)N1CCN(c2ccccc2)CC1 | 90.5% | 83.5% (inactive) | 90.5% (inactive) | 99.6% (inactive) | 92% (inactive) | 8.53% (inactive) | 83.5% | 92% | -3.25% (inactive) | -0.98% (inactive)
Cc1occc1-c1nnc(SCC(=O)c2ccc(F)cc2)n1Cc1ccco1 | 77.5% | 82% (inactive) | 77.5% (inactive) | 84.1% (inactive) | 85.3% (inactive) | 3.13% (inactive) | 82.2% | 85.3% | -1.33% (inactive) | -0.16% (inactive)
CCOc1ccccc1Nc1ncnc2ccccc12 | 101% | 81% (inactive) | 101% (inactive) | 78.4% (inactive) | 82% (inactive) | 1.99% (inactive) | 80% | 82% | -1.45% (inactive) | 0.18% (inactive)
COC(=O)c1sc(S(=O)(=O)Nc2ccc3cn[nH]c3c2)c(C(=O)OC)c1C | 97% | 93.5% (inactive) | 97% (inactive) | 77.6% (inactive) | 78.2% (inactive) | -12.4% (inactive) | 90.6% | 78.2% | -2.5% (inactive) | -6.55% (inactive)
Cc1cc(O)c(C(C)C)cc1N=C1CSC(=O)N1 | 89% | 78.5% (inactive) | 89% (inactive) | 95.3% (inactive) | 87.7% (inactive) | 1.7% (inactive) | 86% | 87.7% | -2.11% (inactive) | -1.82% (inactive)
CCCCC(CC)C(=O)Nc1ccc(Cl)cn1 (stereo not given) | 103% | 102% (inactive) | 103% (inactive) | 98.3% (inactive) | 94.3% (inactive) | 12.2% (inactive) | 82.1% | 94.3% | -5.47% (inactive) | 1.97% (inactive)
Cc1ccc(C(C(=O)NC(C)(C)C)N(C(=O)c2csnn2)c2cccc(F)c2)o1 (stereo not given) | 83.5% | 97% (inactive) | 83.5% (inactive) | 103% (inactive) | 92.8% (inactive) | 1.6% (inactive) | 91.2% | 92.8% | -3.6% (inactive) | 24.4% (inactive)
CCOC(=O)N1CCC2(CC1)CC(=O)c1c(ccc3oc(C(=O)O)c(C)c13)O2 | 118% | 96% (inactive) | 118% (inactive) | 111% (inactive) | 92.3% (inactive) | 3.56% (inactive) | 88.7% | 92.3% | -0.79% (inactive) | -4.55% (inactive)
CCCCc1ccc(NC(=O)N[C@H](C(=O)O)C(C)CC)cc1 (stereo not given in full) | 112% | 82% (inactive) | 112% (inactive) | 79.5% (inactive) | 99.7% (inactive) | 8.86% (inactive) | 90.8% | 99.7% | -5.92% (inactive) | -2.38% (inactive)
COCCN1C(=O)C(=O)/C(=C(/O)c2ccc(OC(C)C)cc2)C1c1cccnc1 (stereo not given) | 94.5% | 86.5% (inactive) | 94.5% (inactive) | 89.7% (inactive) | 92.6% (inactive) | 5.24% (inactive) | 87.4% | 92.6% | -3.55% (inactive) | 3.33% (inactive)
CCOC(=O)C1C(=O)N(C(=O)c2ccc(OC)cc2)CC1c1ccccc1 (stereo not given) | 91.5% | 94.5% (inactive) | 91.5% (inactive) | 83.3% (inactive) | 86.6% (inactive) | 1.9% (inactive) | 84.7% | 86.6% | -0.65% (inactive) | -5.41% (inactive)
Cc1cccc(-c2nnn(CC/C(N)=N/O)n2)c1 | 85% | 84.5% (inactive) | 85% (inactive) | 85.3% (inactive) | 104% (inactive) | -1.3% (inactive) | 105% | 104% | -2.53% (inactive) | -0.16% (inactive)
COc1ccc(CCNC(=O)c2cc(-c3cc(C)c(C)cc3O)n[nH]2)cc1OC | 93.5% | 87.5% (inactive) | 93.5% (inactive) | 86.6% (inactive) | 77% (inactive) | 1.53% (inactive) | 75.5% | 77% | -3.82% (inactive) | -4% (inactive)
CC12CCC(C(=O)N3CCCCC3)(CC1=O)C2(C)C (stereo not given) | 97.5% | 102% (inactive) | 97.5% (inactive) | 96.3% (inactive) | 97.8% (inactive) | 0.59% (inactive) | 97.2% | 97.8% | -3.08% (inactive) | -0.83% (inactive)
CCCCN(c1ccccc1)S(=O)(=O)c1ccc2c(c1)CCN2C(=O)CCC(=O)O | 116% | 100% (inactive) | 116% (inactive) | 93.8% (inactive) | 91.9% (inactive) | 1.98% (inactive) | 90% | 91.9% | -1.58% (inactive) | -6.73% (inactive)
Cc1cc(-c2ccccc2)c2c3c(cn2n1)c(=O)n(C)c(=O)n3C | 108% | 83% (inactive) | 108% (inactive) | 84.3% (inactive) | 75.6% (inactive) | -0.565% (inactive) | 76.1% | 75.6% | -2.37% (inactive) | 0.33% (inactive)
Cc1cc(S(=O)(=O)NC2CCCCC2)ccc1OCC(=O)NCc1ccccn1 | 91.5% | 84% (inactive) | 91.5% (inactive) | 105% (inactive) | 99.1% (inactive) | 6.34% (inactive) | 92.8% | 99.1% | -0.53% (inactive) | 4.52% (inactive)
O=C(Nc1cccc(C(=O)N2CCOCC2)c1)c1cccnc1 | 99.5% | 118% (inactive) | 99.5% (inactive) | 91% (inactive) | 91.2% (inactive) | -9.23% (inactive) | 100% | 91.2% | -6.18% (inactive) | -3.11% (inactive)
COc1ccccc1N1CCN(C(=O)CSc2nc(-c3ccccc3)cc(=O)[nH]2)CC1 | 87.5% | 124% (inactive) | 87.5% (inactive) | 80.8% (inactive) | 88.1% (inactive) | -1.75% (inactive) | 89.8% | 88.1% | -3.16% (inactive) | -6.83% (inactive)
CCOC(=O)CNC(=O)CSc1ncnc2c1cnn2Cc1ccccc1 | 96% | 82.5% (inactive) | 96% (inactive) | 54.5% (inactive) | 100% (inactive) | 10.3% (inactive) | 90.1% | 100% | -5.84% (inactive) | -6.56% (inactive)
O=C(c1ccccc1)N1CCCCC(Sc2nnnn2-c2ccccc2)C1=O (stereo not given) | 89.5% | 104% (inactive) | 89.5% (inactive) | 82.7% (inactive) | 104% (inactive) | 12.6% (inactive) | 91.1% | 104% | -6.13% (inactive) | -0.32% (inactive)
Cc1onc(-c2ccccc2Cl)c1C(=O)NCc1cccnc1 | 103% | 102% (inactive) | 103% (inactive) | 110% (inactive) | 94.5% (inactive) | 9.16% (inactive) | 85.4% | 94.5% | -4.8% (inactive) | 6.13% (inactive)
O=[n+]1c2c(n([O-])c3c1CCCC3)CCCC2 | 108% | 91% (inactive) | 108% (inactive) | 93.9% (inactive) | 88.6% (inactive) | -8.33% (inactive) | 96.9% | 88.6% | -0.65% (inactive) | 7.38% (inactive)
CCOC(=O)N1CCN(C(=O)COc2ccc(Br)cc2Cl)CC1 | 96% | 112% (inactive) | 96% (inactive) | 117% (inactive) | 93.7% (inactive) | 2.46% (inactive) | 91.2% | 93.7% | -1.17% (inactive) | -5.33% (inactive)
Cc1ccc(NC(=O)CSc2nnc(Cc3cccn3C)n2-c2ccc(F)cc2)cc1 | 82.5% | 78.5% (inactive) | 82.5% (inactive) | 84% (inactive) | 91.9% (inactive) | -4.92% (inactive) | 96.8% | 91.9% | -1.03% (inactive) | -4.83% (inactive)
CCN(CC)CCNC(=O)CCn1c(=S)[nH]c2cc3c(cc2c1=O)OCO3 | 79% | 89.5% (inactive) | 79% (inactive) | 89.8% (inactive) | 90.1% (inactive) | 0.295% (inactive) | 89.8% | 90.1% | -4.59% (inactive) | -2.3% (inactive)
COCCNC(=O)C(C)OC(=O)c1nsc(Cl)c1Cl (stereo not given) | 103% | 108% (inactive) | 103% (inactive) | 110% (inactive) | 99.3% (inactive) | 4.84% (inactive) | 94.5% | 99.3% | -1.08% (inactive) | 25.7% (inactive)

— PubChem BioAssay
